The values below come from ChEMBL document CHEMBL2163264, “Identification and synthesis of substituted pyrrolo[2,3-d]pyrimidines as novel firefly luciferase inhibitors” (Bioorg Med Chem, 2012).

For assay [1], the target named is Luciferin 4-monooxygenase (Photinus pyralis) (UniProt P08659). The assay can be described thus: Mixed-type inhibition of Photinus pyralis luciferase using D-luciferin as substrate at 10 uM after 20 mins by bioluminescence assay.
In assay [2] the target is T1, Luciferin 4-monooxygenase (Photinus pyralis, UniProt P08659). The experiment in a line: Mixed-type inhibition of Photinus pyralis luciferase using D-luciferin as substrate after 20 mins by bioluminescence assay. In outline:
(§1)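 Photinus pyralis firefly luciferase (32 nM) in buffer A (1 M glycine-Tris, 10 mM EDTA, 100 mM MgSO4, pH 7.8) preincubated with inhibitor or buffer 20 min in the dark at room temperature. D-luciferin varied 3.125–200 µM with ATP fixed at 250 µM. Luminescence read. Apparent Km and Vmax from nonlinear Michaelis–Menten fit. Three independent assays in triplicate.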

Assay [3] addresses T1, Luciferin 4-monooxygenase. The assay can be described thus: Competitive inhibition of Photinus pyralis luciferase using 3.125 to 200 uM D-luciferin as substrate after 20 mins by Michaelis-Menten plot in presence of 250 uM ATP. In outline: as §1
The target in assay [4] is T1, Luciferin 4-monooxygenase. The experiment in a line: Uncompetitive inhibition of Photinus pyralis luciferase using 50 uM D-luciferin as substrate after 20 mins by nonlinear regression analysis in presence of 25 to 500 uM ATP. In outline:
(§2)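 ATP-dependence kinetics: 32 nM P. pyralis luciferase in pH 7.8 glycine-Tris/EDTA/MgSO4 buffer, preincubated 20 min with inhibitor in the dark at room temperature. ATP varied 25–500 µM with D-luciferin fixed at 50 µM, read by bioluminescence. Double-reciprocal plots were examined. Apparent Km and Vmax came from nonlinear Michaelis–Menten fitting. Three independent assays in triplicate.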

The target of assay [5] is T1, Luciferin 4-monooxygenase. The experiment in a line: Mixed-type inhibition of Photinus pyralis luciferase using D-luciferin as substrate after 20 mins by Michaelis-Menten plot. The method in brief: as §1
Assay [6] deals with Luciferin 4-monooxygenase (Photinus pyralis) (UniProt P08659). The assay can be described thus: Uncompetitive inhibition of Photinus pyralis luciferase using 50 uM D-luciferin as substrate after 20 mins by Lineweaver-Burk plot in presence of 25 to 500 uM ATP. In outline: as §2

The source made the active and inactive calls. The rule behind the calls is not given here.

Luciferin 4-monooxygenase (Photinus pyralis), sequence (P08659 whole entry): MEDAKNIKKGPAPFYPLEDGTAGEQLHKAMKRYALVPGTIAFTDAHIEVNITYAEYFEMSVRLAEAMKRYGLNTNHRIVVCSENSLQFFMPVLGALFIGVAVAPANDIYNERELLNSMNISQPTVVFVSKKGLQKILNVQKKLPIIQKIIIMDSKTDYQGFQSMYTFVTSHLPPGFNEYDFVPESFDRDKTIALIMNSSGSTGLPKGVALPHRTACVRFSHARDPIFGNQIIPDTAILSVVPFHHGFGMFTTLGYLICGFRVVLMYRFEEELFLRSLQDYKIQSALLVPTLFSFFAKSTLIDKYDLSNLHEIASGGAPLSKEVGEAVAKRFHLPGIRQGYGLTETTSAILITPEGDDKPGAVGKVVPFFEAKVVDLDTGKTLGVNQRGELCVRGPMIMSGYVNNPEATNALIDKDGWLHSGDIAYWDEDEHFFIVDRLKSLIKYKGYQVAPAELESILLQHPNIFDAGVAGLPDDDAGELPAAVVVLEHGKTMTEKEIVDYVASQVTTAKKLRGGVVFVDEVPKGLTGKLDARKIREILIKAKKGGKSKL
T1 sequence (P08659 whole entry): as above

For `Cn1ccc2c(Oc3ccc(N)cc3)ncnc21`, the inhibition (usually how much of the control response was suppressed) in assay [1] came out at 48%.
For the compound `Nc1ccc(Oc2ncnc3[nH]ccc23)cc1`, the inhibition in assay [1] is 19%.
In the case of `C=C(C)Cn1ccc2c(Oc3ccc(N(C)C)cc3)ncnc21`, in assay [2], half-maximal inhibition (IC50) required 90 nM.
Same read-out and setting: with `CC(C)n1ccc2c(Oc3ccc(N(C)C)cc3)ncnc21` the figure was 180 nM.
In assay [1], `Nc1ccc(Oc2ncnc3c2ccn3Cc2ccccc2)cc1` displayed an inhibition of 46%.
On the same count and under the same terms, the figure for `Nc1ccc(Oc2ncnc3c2ccn3Cc2ccc(C(F)(F)F)cc2)cc1` is 7%.
For the compound `CN(C)c1ccc(Oc2ncnc3c2ccn3CC(C)(C)C)cc1`, the IC50 (commonly the midpoint of a concentration-inhibition curve) in assay [2] amounted to 120 nM.
As to `CC(C)n1ccc2c(Oc3ccc(N)cc3)nc(S(C)(=O)=O)nc21`, the inhibition in assay [1] turned out to be 9%.
Compound `CC(C)Cn1ccc2c(Oc3ccc(N)cc3)ncnc21` came in with a half-maximal inhibitory concentration (IC50) in assay [2] of 310 nM.
The same measure, in the same setting: the figure for `C=CCn1ccc2c(Oc3ccc(N)cc3)ncnc21` is 2240 nM; for `CC(C)n1ccc2c(Oc3ccc(N)cc3)nc(N)nc21` it is 10800 nM; for `C=C=Cn1ccc2c(Oc3ccc(N)cc3)ncnc21` it is 9430 nM.
The same measure, in the same setting: with `CNc1ccc(Oc2ncnc3c2ccn3C(C)C)cc1` the figure was 130 nM.
In assay [1], `COc1ccc(Cn2ccc3c(Oc4ccc(N)cc4)ncnc32)cc1` yielded an inhibition of 26%.
Turning to `CCn1ccc2c(Oc3ccc(N)cc3)ncnc21`, in assay [2], half-maximal inhibition (IC50) was put at 3510 nM.
Still for that read-out and setting: the figure for `CC(C)n1ccc2c(Oc3ccccc3N)ncnc21` is 7300 nM.
Take `CC(C)n1ccc2c(Oc3ccc(N)cc3)ncnc21`: the figures for the Ki in assay [3], in assay [4] and in assay [5] were 1430 nM, 340 nM and 220 nM, respectively. This compound yielded a 50% inhibitory concentration (IC50) in assay [2] of 360 nM. The inhibition result in assay [6] is “Active”.
`C=C(C)Cn1ccc2c(Oc3ccc(N)cc3)ncnc21` had a concentration for half-maximal inhibition (IC50) in assay [2] of 120 nM.
In the case of `CC(C)CCn1ccc2c(Oc3ccc(N)cc3)ncnc21`, the IC50 in assay [2] came to 6460 nM.
In assay [1], `CSc1nc(Oc2ccc(N)cc2)c2ccn(C(C)C)c2n1` displayed an inhibition of 31%.
Compound `Nc1ccc(Oc2ncnc3c2ccn3C2CCCC2)cc1` had an IC50 in assay [2] of 290 nM.
On the same count and under the same terms, the figure for `CC(C)=CCn1ccc2c(Oc3ccc(N)cc3)ncnc21` is 7530 nM; for `CC(C)(C)Cn1ccc2c(Oc3ccc(N)cc3)ncnc21` it is 80 nM; for `CC(C)n1ccc2c(Oc3cccc(N)c3)ncnc21` it is 14700 nM.
With `CNc1ccc(Oc2ncnc3c2ccn3CC(C)(C)C)cc1`, the concentration for half-maximal inhibition (IC50) in assay [2] was found to be 70 nM.
`NC(=O)Cn1ccc2c(Oc3ccc(N)cc3)ncnc21` registered an inhibition in assay [1] of 21%.
Compound `CCOC(=O)Cn1ccc2c(Oc3ccc(N)cc3)ncnc21` came in with an inhibition in assay [1] of 33%.
As to `C=C(C)Cn1ccc2c(Oc3ccc(NC)cc3)ncnc21`, in assay [2], the IC50 turned out to be 60 nM. In other words, the double-digit nanomolar range.
